Results as given in ChEMBL document CHEMBL4513216, “Probing the Open Global Health Chemical Diversity Library for Multistage-Active Starting Points for Next-Generation Antimalarials” (ACS Infect Dis, 2020).

Experiment: Toxicity liver stage against HepG2, at 10uM
Format: cell-based
Parameters: test concentration 10 uM, cell line HepG2-A16-CD81EGFP
Conditions: human, HepG2-A16-CD81EGFP cells; read-out: INHIBITION
Outline: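 Uninfected HepG2-A16-CD81EGFP cells, 3 × 10^3 per well, 1536-well, plated on prespotted compound at 10 μM final, parasite-free screening media added to match infected plates; puromycin 10 μM positive, DMSO 0.5% negative; run in parallel with 48 h PbLuc assay at 37 °C, 5% CO2; viability by CellTiter-Glo luminescence, normalized to controls.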

SMILES | cytotoxicity at 10 µM
CNC(=O)NCC(=O)N(C)C(c1ccc(Cl)cc1)c1cccnc1 (stereo unspecified) | 9.61%
Cc1oc(-c2nc(C#N)c(NC(C)C)o2)cc1S(=O)(=O)N1CCCC1 | 5.61%
Cc1ccc(C(=O)N(C)CCNS(C)(=O)=O)cc1Br | -45.8%
CCc1nn(C)c(Cl)c1CN1C[C@H](NC(=O)CCO)[C@@H](C(C)C)C1 | 11.1%
COc1ccc(-n2nc(C(C)C)nc2COC(C)C)cc1 | 1.56%
Cc1[nH]c(-c2ccccc2)nc1C(=O)N1CCc2[nH]cnc2C1C(=O)O (stereo unspecified) | 2.43%
CCN(CC)c1nc(O)cc(C(C)n2ncc3ccccc3c2=O)n1 (stereo unspecified) | 2.47%
Cc1ccc(N2CCN(C)c3ncccc3C2)nn1 | -3.77%
Oc1ncccc1-c1nc(-c2cccc(CN3CCOCC3)c2)no1 | -11.8%
Cc1cccc(N2CCOCC3(C2)CN(c2ccccc2)C(=O)CO3)n1 (stereo unspecified) | -4.53%
COc1ccc(NC(=O)N(C)Cc2ccc(Br)o2)cn1 | 12%
CN(C)C(=O)CN1CCCC12CCCN(c1ncc(F)cn1)C2 (stereo unspecified) | -2.51%
O=C(NC1CCN(CC2CC2)C1)c1ccc(N2CCC(O)CC2)cc1 (stereo unspecified) | -11.8%
Cc1ccc(NC(C)(C)c2nnnn2-c2ccc(Cl)cc2)c(C)c1 | 55.4%
CC(C)OCCOCc1cccc(NC(=O)NCCn2ccnc2)c1 | -4.63%
CCc1nsc(N2CCN(CC(=O)Nc3c(C)n[nH]c3C)CC2)n1 | -3.63%
CN1CCN(C(=O)c2ccc(=O)n(C)c2)c2ccccc21 | -11.5%
Cc1nc(C(C)C)sc1C(=O)N(C)Cc1nc(-c2ccccn2)no1 | -0.683%
CCN1CCCC1CNC(=O)CCc1cccs1 (stereo unspecified) | -9.09%
Cc1cc(C)n(NC(=O)c2ccc(Cl)cc2Cl)c(=O)c1 | -7.05%
CC(C)(CC(=O)Nc1cccc(Oc2ccccn2)c1)C(=O)O | -17.6%
Cc1ccsc1CNC(=O)CCc1c(C)nc2cc(O)nn2c1C | -7.01%
CCCn1ncc(-c2nc3c(cnn3CC)[nH]2)c1C | 4.05%

SMILES | cytotoxicity at 10 µM
COc1cc(NC(=O)c2ccccc2F)c(C(=O)N(C)C)cc1OC | -14.8%
CCc1nc(CC)n(CC(=O)NCc2ccccc2C)n1 | 15.2%
COc1ccccc1C(=O)N1CC(=O)N(Cc2ccco2)CC(O)C1 (stereo unspecified) | 4.45%
Cc1noc([C@@H]2CCCN2C(=O)C2CCN(C(=O)C3CCC3)CC2)n1 | -14.4%
Cn1cnc(S(=O)(=O)NCCCN2CCCC2)c1Cl | -11.6%
CC1CN(C(=O)CN(Cc2ccccc2Br)C2CC2)CCO1 (stereo unspecified) | 2.38%
CCCC1c2cccn2CCN1C(=O)Cn1cnc2sc(C)cc2c1=O (stereo unspecified) | -0.35%
Cn1cnc(C(=O)N2CC3(CCN(S(=O)(=O)c4ccccc4)C3)C2)c1 | 3.8%
c1ccc(Oc2cccc(OC34CCCN(CC3)C4)c2)cc1 (stereo unspecified) | 0.681%
N#CC1(NC(=O)CNCCn2cccn2)CCCCC1 | -7.5%
O=C(c1ccccc1)N1CCC[C@]2(C[C@@H](OCc3ccncc3)CO2)C1 | 5.25%
CC(c1nc(C2CC2)no1)N1CCN(Cc2cccnc2)CC1 (stereo unspecified) | -6.18%
O=C(c1cnco1)N1CCC(Cc2ccc3ncccc3c2)CC1 | 7.22%
CN(Cc1ccc(Br)s1)Cn1nc(-c2ccc(F)cc2)oc1=O | 1.64%
CS(=O)(=O)CCCC(=O)Nc1cc(-c2cccc(F)c2F)n[nH]1 | 4.77%
Cc1ccoc1C(=O)NC1CCN(CC(=O)N(C)c2ccccc2)CC1 | -2.93%
CCCC1c2ccccc2CCN1CCS(C)(=O)=O (stereo unspecified) | -0.846%
Cn1c(C(=O)N2CCc3[nH]cnc3C2C(=O)O)ccc1-c1ccccc1 (stereo unspecified) | -0.392%
CCC(OC)C(=O)N1CCc2nc(NC)nc(C(=O)N3CCCC3)c2C1 (stereo unspecified) | -18.3%
O=C(O)CN1CCC(F)(F)C2(CCN(c3ccccc3)C2)C1 (stereo unspecified) | 10.7%
CCn1cc(CN2CCCN(C(=O)c3cccn3C)CC2)cn1 | -5.85%
CCc1cc(N2CCC(NCCc3ccccc3F)CC2)nc(C)n1 | 7.33%
c1ccc(CNc2nc(N3CCOCC3)nc3nccnc23)cc1 | 10.5%

SMILES | cytotoxicity at 10 µM
CCOC(=O)c1n[nH]cc1CN1CCOC(Cc2ccccc2)C1 (stereo unspecified) | -5.35%
Cc1ccc(NC(=O)Nc2cnc(N3CCN(C)CC3)nc2)cc1 | -15.4%
O=C1CC(c2cccs2)c2snc(C(=O)O)c2N1 (stereo unspecified) | -11.1%
O=S(=O)(NCc1ccccc1)N1CCN(c2ncccn2)CC1 | 4.7%
Cc1cccc(-n2ncc3c2CCCC3NCC(C)(C)CO)c1C (stereo unspecified) | -1.19%
CNS(=O)(=O)CC(=O)N1CCCc2cc(Br)ccc21 | -12.5%
COCCC(=O)Nc1nccn1Cc1ccc(Br)cc1 | -47.2%
Cc1nc[nH]c1CN(Cc1ccccc1F)C1CC(C)(C)NC(C)(C)C1 | -3.41%
CC(=O)N1CCC2(CCN(C(=O)c3ccc(F)c(C(F)(F)F)c3)CC2)C1 | -80.4%
CC(C)OCCCNC(=O)C1CCC(=O)N(C2CCCC2)C1 (stereo unspecified) | -5.92%
CCc1nc2ccccc2c(=O)n1CC1(O)CCNCC1 | -15.3%
O=C(Nc1ccccn1)c1ccc(F)c(S(=O)(=O)NC2CC2)c1 | 4.37%
CCCn1nc2c(cc1=O)CN(Cc1nc(C)c3ccccc3n1)CC2 | -2.45%
CCN(Cc1ccco1)C(C)c1nc(C(C)(C)C)no1 (stereo unspecified) | 0.623%
COc1cccc(-c2n[nH]c3c2CN(C(=O)c2ccncc2)CC3)c1 | -5.55%
CNC(=O)Cn1c(-c2ccco2)nn(-c2ccccc2OC)c1=O | 2.51%
CN1CC(=O)N(c2cccc(F)c2)CC12CCNC2 (stereo unspecified) | 6.23%
CC(C)N1CCC(NCc2cccnc2N(C)Cc2ccccc2)CC1 | 21%
CCSc1ccc(C(C)NC(=O)CCS(C)(=O)=O)cc1 (stereo unspecified) | 2.18%
O=C(NCCN1CCCC1)c1cc2c(s1)CCN2c1ncccn1 | -108%
CCN(CC)C(=O)CCc1nc(-c2cnn3c(C)cc(C)nc23)no1 | -11.5%
CCCN1CCN(C(=O)c2ccc3nc(C)oc3c2)[C@H]2CS(=O)(=O)C[C@H]21 | -23.2%
CCc1ccc(CNC(=O)CCNS(=O)(=O)c2cn(C)c(C)n2)s1 | 6.13%

SMILES | cytotoxicity at 10 µM
Cc1ncccc1OC1(C(=O)NCCCN2CCOCC2)CCNCC1 | -10.8%
Cc1cnn(CC2CCCCN2c2nn3cc(C)nc3s2)c1 (stereo unspecified) | -18.4%
Cc1nc(CN2CCCN(C(=O)CC(C)n3cccc3)CC2)cs1 (stereo unspecified) | -6.25%
O=C1CC2(CCN(Cc3ccco3)C2)CN1c1ccc2c(c1)OCO2 (stereo unspecified) | -75.9%
Cc1cc(C(=O)NCc2ccccc2CN(C)Cc2ccco2)on1 | 3.57%
Cc1cc(OCCC(=O)Nc2cccc(F)c2)nnc1C | -2.32%
Cc1ccc(C(=O)N2CCc3ncnc(-c4cnn(C)c4)c3CC2)cn1 | 7.83%
CC(C)C(=O)NCc1cccc(N2CCCCC2=O)c1 | -1.73%
CCn1nccc1CNC(=O)C1CCCC1 | -18.5%
Cc1ccccc1C(=O)N1CC[C@@H](N2CCC(O)CC2)[C@H](O)C1 | 2.94%
COCCN(Cc1cnn(C)c1)c1nc2c(s1)c(C)nn2C | -42.4%
CN1CC(C)(C)CN(C(=O)CCc2ccccc2)CC1=O | -0.191%
CC1CCN(CC(=O)NC2CCN(C(C)c3ccccc3)CC2)CC1 (stereo unspecified) | -6.36%
Cc1cc2nc(SCC(=O)N3CCCCC3)n(C)c(=O)c2[nH]1 | 5.56%
COCCCN1CC2(CCCN(CCn3cc(Cl)cn3)C2)CCC1=O (stereo unspecified) | 5.97%
CC(NC(=O)Nc1nnc(-c2ccccn2)s1)C(=O)OC(C)(C)C (stereo unspecified) | -6.87%
CC(NC(=O)c1ccc2c(c1)OCC(=O)N2)c1ccccc1F (stereo unspecified) | -4.42%
N#Cc1cc(F)ccc1NCC1CCN(S(=O)(=O)C(F)F)CC1 | 18.4%
O=C(c1ccnc(-n2cnnc2)c1)N1CCCC2(CCOC2)C1 (stereo unspecified) | -15.1%
Cn1c(N)nnc1SCc1c(F)cccc1Br | -43.2%
Cc1nc2cc(C3CCOCC3)nn2c(NCC2COCCO2)c1C (stereo unspecified) | 0.135%
CC1=C(C#N)C(=O)NC(=O)/C1=C\c1c(C)[nH]n(-c2ccc(Cl)cc2)c1=O | -8.94%
O=C(C[S+]([O-])Cc1ccc(F)cc1)N1CCc2sccc2C1 (stereo unspecified) | -3.86%

SMILES | cytotoxicity at 10 µM
CN1CCC(c2nc3ccc(-c4cccc(F)c4)cn3n2)CC1 | 10.4%
c1cncc(C2COC3(CCN(CC4CC4)CC3)C2)c1 (stereo unspecified) | -14.9%
CC(C)Nc1nc2c(c(NC3CC3)n1)CN(C(=O)Cc1ccsc1)CC2 | 10.4%
CS(=O)(=O)N1CC(c2ncn3ccccc23)C1 | 5.6%
C[S+]([O-])CCCNC(=O)c1cc(Br)c2c(c1)OCCO2 (stereo unspecified) | 16.9%
CC(C)Cn1ncc(C(=O)O)c1C1CC1 | -14%
c1coc(CN2CC[C@@H]3O[C@@H](COCC4CCOCC4)CC[C@@H]32)c1 | -142%
CCNC(=O)C1CCN(c2cc(-c3ccccc3F)nc3ccnn23)C1 (stereo unspecified) | 4.31%
CC(C)c1nnc(CN2CCCC3(CC2)CN(C)C(=O)O3)o1 (stereo unspecified) | -1.52%
Cc1csc(C2CCCN(C(=O)c3cnn4ccc(C)nc34)C2)n1 (stereo unspecified) | 2.56%
CCC(CC)n1nc(C)cc1NC(=O)C1CCCO1 (stereo unspecified) | -0.951%
O=C(Cc1cccs1)N1CCOCC1CO (stereo unspecified) | -4.63%
CCC[C@H]1CN(S(C)(=O)=O)C[C@@H]1NC(=O)Cc1ccc(OC)cc1 | 1.85%
CCC(O)CNc1ccc(-c2nc(CC(C)C)no2)cn1 (stereo unspecified) | -6.19%
Cn1cc(CN2CCCN(C(=O)c3ccccn3)CC2)cn1 | -0.514%
Cc1ccccc1CN1CCC(NCC2CNc3ccnn3C2)CC1 (stereo unspecified) | 0.0194%
Clc1ccc(COCC2CCN(Cc3ccccn3)CC2)cc1 | 4.94%
CN1CCc2ccc(NCc3cscn3)cc2C1=O | -2.43%
CCc1ccc(CNC[C@H]2C[C@@H](CO)N(C)[C@H]2c2ccccc2F)o1 | -3.09%
